The source made the active and inactive calls. The rule behind the calls is not given here. A value given as a limit tells only on which side of the number the result lay.

The IC50 is the concentration needed to halve the response being measured. What is called CC50 is the concentration that lowers cell viability or growth by half. The EC50 is the concentration giving half of the maximal effect.

Data set [1] concerns dengue virus type 2. Put plainly: Antiviral activity against Dengue virus 2 prototype 16681 infected in African green monkey Vero cells assessed as inhibition of viral RNA replication at 100 uM after 72 hrs by qPCR method. It is filed as functional, organism-based. The method in brief: (§1)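 Vero cells infected with DENV-2 (moi = 0.2), then treated with 100 μM compound, alone or together with 100 μM TrpGc (HINT1 inhibitor). After 72 h, supernatant RNA was extracted and viral progeny quantified by DENV-2-specific qPCR. Replication is expressed as percentage of the untreated infected control. Mean of four independent experiments.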

Data set [2] relates to dengue virus type 2. Put plainly: Antiviral activity against Dengue virus 2 prototype 16681 infected in Vero cells assessed as inhibition of virus induced cytopathic effect by plaque assay. The settings on record: prototype 16681, Vero. (In general: Protection from cytopathic effect is a common read-out in antiviral testing.)
Data set [3] deals with dengue virus type 2. Put plainly: Antiviral activity against Dengue virus 2 prototype 16681 infected in African green monkey Vero cells assessed as inhibition of viral RNA replication at 100 uM after 72 hrs in presence of 100 uM of HINT1 inhibitor […] by qPCR method. The class given is functional, organism-based. The method in brief: as §1
Data set [4] in a line: Cytotoxicity against African green monkey Vero cells assessed as decrease in cell viability after 72 hrs by neutral red dye uptake assay. The settings on record: chlorocebus sabaeus. It is filed as cell-based. Put shortly:
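Vero cells were exposed to a range of compound concentrations for 72 h. Viability was read by Neutral Red dye uptake, six replicates.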

Data set [5] deals with dengue virus type 2. Put plainly: Antiviral activity against Dengue virus 2 New Guinea assessed as inhibition of virus induced cytopathic effect by neutral red dye uptake assay. The class given is functional, organism-based.
Data set [6] in a line: Drug metabolism assessed as half life for ((2R,3R,4R,5R)-5-(2-amino-6-oxo-1,6-dihydro-9H-purin-9-yl)-3,4-dihydroxy-4-methyltetrahydrofuran-2-yl)methyl hydrogen (2-(1H-indol-3-yl)ethyl)phosphoramidate formation in HEPES buffer at pH 2 by RP-HPLC analysis. The class given is physicochemical. Put shortly:
(§2)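 Diester prodrug incubated at 37 °C in 20 mM HEPES buffer, pH 7.4 or pH 2.0. Removal of the 2-(methylthio)ethyl group, giving the monoester phosphoramidate, was followed over time by reversed-phase HPLC. The half-life was derived from the conversion time course.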

A short description of data set [7]: Drug metabolism assessed as half life for ((2R,3R,4R,5R)-5-(2-amino-6-oxo-1,6-dihydro-9H-purin-9-yl)-3,4-dihydroxy-4-methyltetrahydrofuran-2-yl)methyl hydrogen (2-(1H-indol-3-yl)ethyl)phosphoramidate formation in HEPES buffer at pH 7.4 by RP-HPLC analysis. The class given is physicochemical. Put shortly: as §2

`C[C@@]1(O)[C@H](O)[C@@H](COP(=O)(O)NCCc2c[nH]c3ccccc23)O[C@H]1n1cnc2c(=O)[nH]c(N)nc21`: the inhibition result in the data set on dengue virus type 2 [1] was “Active”. For the same compound, in the data set with dengue virus type 2 [2], the IC50 turned out to be 6.84 µM. For the same compound, the inhibition result in the data set on dengue virus type 2 [3] is “inactive”. Besides, in data set [4], the CC50 at 72 h was more than 200 µM.

Consider `C[C@@]1(O)[C@H](O)[C@@H](CO)O[C@H]1n1cnc2c(=O)[nH]c(N)nc21` [2'-B-METHYL-GUANOSINE], for which the EC50 in the data set with dengue virus type 2 [5] is 13.6 µM. The IC50 in the data set with dengue virus type 2 [2] came to 8.14 µM. The CC50 at 72 h in data set [4] is more than 200 µM.

For the compound `CSCCOP(=O)(NCCc1c[nH]c2ccccc12)OC[C@H]1O[C@@H](n2cnc3c(=O)[nH]c(N)nc32)[C@](C)(O)[C@@H]1O` (some centres undefined), in the data set with dengue virus type 2 [1], the inhibition entry was “Active”. Moreover, the t1/2 in data set [6] is 3.78 h; in data set [7], 4.5 h. Further, the IC50 with dengue virus type 2 [2] worked out at 1.59 µM. In addition, the inhibition result in the data set on dengue virus type 2 [3] is “inactive”. For the same compound, the CC50 at 72 h in data set [4] is more than 200 µM.

Consider `C[C@@]1(O)[C@H](O)[C@@H](CO)O[C@H]1n1cnc2c(N)ncnc21`, for which, in the data set on dengue virus type 2 [5], the EC50 was 4 µM.

The values are drawn from ChEMBL document CHEMBL4130454, “Anchimerically Activatable Antiviral ProTides” (ACS Med Chem Lett, 2017).
